Results reported in ChEMBL document CHEMBL1127597, “Oxadiazoles as ester bioisosteric replacements in compounds related to disoxaril. Antirhinovirus activity” (1994).
Values after ≈ are worked out from the molar mass of the structure shown. Active and inactive are the calls of the source. The calls are words filed in the database; no cut-off is given here.

These molecules were tested on Human rhinovirus sp. (assay: In vitro concentration required to inhibit 80 percent of human rhinovirus 15 serotypes was determined by TCID50 assay).
Type: functional
How it was run: (§1)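 HeLa monolayers were infected with a virus dilution giving 80-100% CPE in 3 days without drug. Compound was serially diluted in 10 2-fold steps onto the infected cells and incubated 3 days at 33 °C in 2.5% CO2. Cells were fixed with 5% glutaraldehyde and stained with 0.25% crystal violet.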

Row | SMILES | MIC80 [µM]
1 | Cc1cc(CCCOc2c(C)cc(-c3noc(C)n3)cc2C)on1 | 0.26 (≈ 0.0851 µg/mL)
2 | COCc1nc(-c2cc(C)c(OCCCc3cc(C)no3)c(C)c2)no1 | 0.43 (≈ 0.154 µg/mL)
3 | Cc1cc(CCCOc2c(C)cc(-c3noc(C(C)C)n3)cc2C)on1 | 0.93 (≈ 0.331 µg/mL)
4 | Cc1cc(CCCOc2c(C)cc(-c3noc(C4CC4)n3)cc2C)on1 | 0.54 (≈ 0.191 µg/mL)
5 | COCc1cc(CCCOc2c(Cl)cc(-c3noc(C)n3)cc2Cl)on1 | 0.18 (≈ 0.0717 µg/mL)
6 | CNc1nc(-c2cc(C)c(OCCCc3cc(C)no3)c(C)c2)no1 | 0.95 (≈ 0.325 µg/mL)
7 | CCc1cc(CCCOc2c(C)cc(-c3noc(CC)n3)cc2C)on1 | 0.4 (≈ 0.142 µg/mL)
8 | CCCc1nc(-c2cc(C)c(OCCCc3cc(C)no3)c(C)c2)no1 | 0.79 (≈ 0.281 µg/mL)
9 | Cc1nc(-c2cc(C)c(OCCCc3cc(CO)no3)c(C)c2)no1 | 0.73 (≈ 0.251 µg/mL)
10 | CCc1cc(CCCOc2c(C)cc(-c3ncon3)cc2C)on1 | 3.2 (≈ 1.05 µg/mL)
11 | CCc1nc(-c2cc(C)c(OCCCc3cc(C)no3)c(C)c2)no1 | 0.32 (≈ 0.109 µg/mL)
12 | Cc1nc(-c2cc(C)c(OCCCc3cc(C[S+](C)[O-])no3)c(C)c2)no1 (centres undefined) | 1 (≈ 0.389 µg/mL)
13 | CCc1cc(CCCOc2c(C)cc(-c3noc(C)n3)cc2C)on1 | 0.26 (≈ 0.0888 µg/mL)

Other lines, results leading:

Row | MIC80 [µM] | SMILES
14 | 3.6 (≈ 1.24 µg/mL) | Cc1cc(CCCOc2c(C)cc(-c3noc(CO)n3)cc2C)on1
15 | 0.21 (≈ 0.0746 µg/mL) | CCCc1cc(CCCOc2c(C)cc(-c3noc(C)n3)cc2C)on1
16 | 0.32 (≈ 0.12 µg/mL) | CSCc1cc(CCCOc2c(C)cc(-c3noc(C)n3)cc2C)on1
17 | 0.8 (≈ 0.285 µg/mL) | Cc1cc(CCCOc2c(C)cc(-c3noc(N(C)C)n3)cc2C)on1
18 | 0.21 (≈ 0.078 µg/mL) | CCc1nc(-c2cc(C)c(OCCCc3cc(COC)no3)c(C)c2)no1
19 | 0.73 (≈ 0.239 µg/mL) | Cc1cc(CCCOc2c(C)cc(-c3nc(C)no3)cc2C)on1
20 | 0.23 (≈ 0.0822 µg/mL) | CCOc1nc(-c2cc(C)c(OCCCc3cc(C)no3)c(C)c2)no1
21 | 0.71 (≈ 0.232 µg/mL) | Cc1cc(CCCOc2c(C)cc(-c3nnn(C)n3)cc2C)on1
22 | 0.9 (≈ 0.345 µg/mL) | Cc1cc(CCCCCOc2c(Cl)cc(C3=NCCO3)cc2Cl)on1 [WIN-54954]
23 | 0.24 (≈ 0.0891 µg/mL) | COCCc1cc(CCCOc2c(C)cc(-c3noc(C)n3)cc2C)on1
24 | 0.2 (≈ 0.0707 µg/mL) | Cc1nc(-c2cc(C)c(OCCCc3cc(C4CC4)no3)c(C)c2)no1
25 | 1.5 (≈ 0.536 µg/mL) | Cc1nc(-c2cc(C)c(OCCCc3cc(CCO)no3)c(C)c2)no1
26 | 0.19 (≈ 0.07 µg/mL) | Cc1cc(CCCOc2c(Cl)cc(-c3noc(C)n3)cc2Cl)on1
27 | 0.39 (≈ 0.134 µg/mL) | COc1nc(-c2cc(C)c(OCCCc3cc(C)no3)c(C)c2)no1
28 | 3.7 (≈ 1.21 µg/mL) | Cc1cc(CCCOc2c(C)cc(-c3nnc(C)o3)cc2C)on1
29 | 0.22 (≈ 0.0786 µg/mL) | COCc1cc(CCCOc2c(C)cc(-c3noc(C)n3)cc2C)on1
30 | 0.22 (≈ 0.0841 µg/mL) | CCc1cc(CCCOc2c(Cl)cc(-c3noc(C)n3)cc2Cl)on1
31 | 0.19 (≈ 0.0706 µg/mL) | CCOCc1cc(CCCOc2c(C)cc(-c3noc(C)n3)cc2C)on1
32 | 0.77 (≈ 0.312 µg/mL) | Cc1nc(-c2cc(C)c(OCCCc3cc(CS(C)(=O)=O)no3)c(C)c2)no1

Each molecule was assayed on Human rhinovirus sp. (assay: In vitro concentration required to inhibit 80 percent of human rhinovirus 54 serotypes was determined by TCID50 assay).
Type: functional

Row | SMILES | MIC80 [µM]
33 | Cc1cc(CCCOc2c(C)cc(-c3noc(C)n3)cc2C)on1 | 0.3 (≈ 0.0982 µg/mL)
34 | COCc1cc(CCCOc2c(Cl)cc(-c3noc(C)n3)cc2Cl)on1 | 0.19 (≈ 0.0757 µg/mL)

Other lines, results leading:

Row | MIC80 [µM] | SMILES
35 | 0.26 (≈ 0.0924 µg/mL) | CCCc1cc(CCCOc2c(C)cc(-c3noc(C)n3)cc2C)on1
36 | 0.3 (≈ 0.11 µg/mL) | Cc1cc(CCCOc2c(Cl)cc(-c3noc(C)n3)cc2Cl)on1
37 | 0.45 (≈ 0.161 µg/mL) | COCc1cc(CCCOc2c(C)cc(-c3noc(C)n3)cc2C)on1
38 | 0.23 (≈ 0.0879 µg/mL) | CCc1cc(CCCOc2c(Cl)cc(-c3noc(C)n3)cc2Cl)on1

Each molecule was assayed on Human rhinovirus sp. (assay: In vitro concentration required to inhibit 80 percent of human rhinovirus 15 serotypes was determined by TCID50 assay;c= inactive against majority of serotypes).
Type: functional, organism-based
How it was run: as §1

Row | SMILES | MIC80
39 | Cc1cc(CCCOc2c(C)cc(-c3ncon3)cc2C)on1 | inactive
40 | Cc1cc(CCCOc2c(C)cc(-c3noc(C(C)O)n3)cc2C)on1 (centres undefined) | inactive
41 | Cc1cc(CCCOc2c(C)cc(-c3noc(O)n3)cc2C)on1 | inactive

These molecules were tested on Human rhinovirus sp. (assay: In vitro concentration required to inhibit 80 percent of human rhinovirus 15 serotypes was determined by TCID50 assay;c inactive against majority of serotypes).
Type: functional, organism-based
How it was run: as §1

Row | SMILES | MIC80
42 | Cc1cc(CCCOc2c(C)cc(-c3noc(N)n3)cc2C)on1 | inactive
43 | Cc1cc(CCCOc2c(C)cc(-c3noc(S)n3)cc2C)on1 | inactive
44 | CC(=O)Nc1nc(-c2cc(C)c(OCCCc3cc(C)no3)c(C)c2)no1 | inactive
